Experimental data reported in PubChem BioAssay AID2445 (The Scripps Research Institute Molecular Screening Center, 2010).
The campaign covered roughly 320,000 compounds. About 200 (0.062%) were called active. The list comes from a sample in which actives are over-represented; it also holds similar structures and randomly drawn compounds. A number with no mark means an inactive call.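 Rule for the calls: active = activation above that plate's cutoff, the mean activation of tested compounds plus 3 SD (cut at about 6.6% in these data, passing the limit was not always enough); inactive = the rest.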

Molecular target: Oxytocin receptor (Homo sapiens) (UniProt P30559)
Experiment: human OXTR potentiators, primary screen, fluorescence, CHO-OTR cells, Fluo-8 calcium (AID 2445);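 note: 100% uses oxytocin at 75 nM as the full agonist control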
Conditions: Fluo-8 calcium fluorescence, potentiator mode, at 3 µM, active compounds read high, 0% = oxytocin EC15, 100% = EC100
Method in brief: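 Replication – single well per compound, singlicate · Assay system – CHO cell line stably expressing human OTR · Timing – 6 min pre-incubation, 100 s read · Measure – normalized max/min fluorescence ratio, % activation · Doses – 3.0 µM, one dose · Detection – Fluo-8 calcium dye fluorescence · Probe or stimulus – oxytocin near EC15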

Chain of Oxytocin receptor (Homo sapiens) (P30559 whole entry, looked up): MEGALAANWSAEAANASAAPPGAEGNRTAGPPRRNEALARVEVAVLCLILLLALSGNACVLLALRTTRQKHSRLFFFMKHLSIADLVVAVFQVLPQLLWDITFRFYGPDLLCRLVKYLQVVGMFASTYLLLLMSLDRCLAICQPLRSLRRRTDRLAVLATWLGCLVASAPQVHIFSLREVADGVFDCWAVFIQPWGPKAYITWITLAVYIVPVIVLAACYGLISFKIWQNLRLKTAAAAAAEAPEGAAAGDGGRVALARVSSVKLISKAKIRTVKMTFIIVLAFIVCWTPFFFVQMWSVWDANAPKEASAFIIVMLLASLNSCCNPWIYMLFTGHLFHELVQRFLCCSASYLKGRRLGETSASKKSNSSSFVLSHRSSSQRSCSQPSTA

SMILES	activation
Cc1cccc(N2CCN(C(=O)CN(C)S(=O)(=O)c3ccc4c(c3)CCC(=O)N4)CC2)c1C	-9.67%
O=C(COC(=O)Cn1cnc2ccccc21)Nc1cccc2c1C(=O)c1ccccc1C2=O	-2.58%
O=C1CCCc2nn(-c3ccccc3)nc21	-20.3%
Cc1ccc(CNC(=O)CCN2C(=O)[C@@H]3Cc4ccccc4CN3C2=O)cc1	-7.86%
CC(C)CCn1c(CN(C)Cc2ccccc2)nc2c1c(=O)n(C)c(=O)n2C	-2.79%
O=C(Cn1cc(C(F)(F)F)ccc1=O)Nc1ccc2c(c1)OCCO2	2.63%
CC(=O)c1ccc(OCC(O)CN2CCN(S(=O)(=O)c3cccc(Br)c3)CC2)cc1 (configuration not stated)	-10.6%
Cc1ccc(OCc2nnc(SC3CCc4ccccc4C3=O)n2C)cc1 (configuration not stated)	-7.17%
O=C(Nc1nc(-c2ccco2)c(-c2ccco2)s1)c1ccco1	-4.21%
Cc1ccccc1Cn1c2ccccc2c2cnn(CC(=O)NCc3ccco3)c(=O)c21	1.81%
CC(C)Oc1ccccc1C(=O)NC(CO)C(=O)O (configuration not stated)	7%
Cc1nc(CNS(=O)(=O)c2ccc(Oc3ccccc3)cc2)cs1	-14.3%
Cc1nc2cc(NCc3cccs3)ccc2n1C	-14.8%
CC1CN(CC(=O)NC(C)c2ccccc2)CC(C)O1 (configuration not stated)	-2.73%
O=C(CCc1nnc2ccc(NCc3ccccc3Cl)nn12)NCC1CCN(C2CCCC2)C1 (configuration not stated)	-8.06%
Cc1c(Cl)cccc1NC(=O)[C@@]1(CC(=O)O)CC(/C=C/c2ccccc2)=NO1	-10.7%
[O-][n+]1ccc(OCc2ccccc2)cc1	-0.76%
CN(C)c1cc(N)c2ccccc2n1 (tested in a mixture with another compound)	-14.8%
CS(=O)(=O)N(Cc1nc2sc3c(c2c(=O)[nH]1)CCCC3)C1CCCCC1	-9.15%
COc1cccc(NC(=O)CSc2nnc(Cc3ccc(OC)c(OC)c3)o2)c1	-7.75%
Cc1noc(C)c1NC(=O)Nc1ccc2c(c1)C(=O)N([C@H](C)CO)C[C@H](C)[C@@H](CN(C)C(=O)Nc1ccccc1)O2	-1.66%

SMILES	activation
Cc1cccc(OCC(O)CN2CCN(S(=O)(=O)c3ccc(C)cc3C)CC2)c1 (configuration not stated)	-12%
CC1CCC2CCCCC2N1C(=O)c1cc([N+](=O)[O-])cc([N+](=O)[O-])c1 (configuration not stated)	-6.56%
Cc1ccc(S(=O)(=O)N(C)c2ccc(OCC(=O)OCc3ccc(C#N)cc3)cc2)cc1	-6.02%
Cc1ccc(S(=O)(=O)NCC2CCC(C(=O)N3CCOCC3)CC2)cc1 (configuration not stated)	-11.8%
COc1ccc(Cl)cc1NC(=O)CN(C)C(=O)CCCc1c[nH]c2ccccc12	-8.97%
COc1ccc(S(=O)(=O)N2CCOC2CNC(=O)C(=O)NCc2ccncc2)cc1C (configuration not stated)	2.91%
Cc1noc(/C=C/c2ccco2)c1S(=O)(=O)N1CCC(C(=O)Nc2ccc(Cl)cn2)CC1	-2.32%
O=C(CNC(=O)c1ccc2ccccc2c1)Nc1ncccc1O	1.14%
COc1cc2c(cc1OC)C(=O)NCC(C)(C)O2	0.49%
CC(C)Cn1c(CN(Cc2ccccc2)Cc2ccccc2)nc2c1c(=O)n(C)c(=O)n2C	-4.31%
O=C(Nn1cc(C(=O)N2CCN(c3ccccc3F)CC2)c2ccccc2c1=O)c1cnccn1	-16.9%
O=C(Oc1ccc(-c2nnco2)cc1)c1ccc(F)c(S(=O)(=O)N2CCOCC2)c1	-5.86%
COC(=O)c1ccc(C2CC(=O)Nc3cc(OC)c(OC)cc32)cc1 (configuration not stated)	-2.55%
COc1ccc(OCC(=O)Nc2nnc(-c3ccco3)s2)cc1	-4.78%
Cc1ccccc1-c1cc(C(=O)NCc2cccs2)n(CC2CC(c3cccnc3)=NO2)n1 (configuration not stated)	-4.56%
CCCOc1ccccc1C1CC(=O)Nc2cc3c(cc21)OCO3 (configuration not stated)	-15.5%
C=CCN(N=Nc1cccc([N+](=O)[O-])c1)c1cccc([N+](=O)[O-])c1	-14.2%
CC(C)N1C(=S)SC(C)(C)C1n1oc(=O)n(-c2ccc(Cl)c(Cl)c2)c1=O (configuration not stated)	-15.1%
O=C(CSc1n[nH]c(-c2cccnc2)n1)Nc1ccc(Cl)cc1	-11%
O=C(O)c1ccc2c(=O)n3c(nc2c1)/C(=C/c1ccc(OC(F)F)cc1OC(F)F)CC3	1.58%
CCO[C@H]1OC(C(=O)Nc2ccccc2)=C[C@@H](C2CC2)[C@@H]1CCCO	-3.89%

SMILES	activation
CCCCCCSc1ccc([C@@H]2[C@@H]3C(=O)N(CC)C(=O)[C@@H]3[C@]3(C(=O)OC)CCCCN23)cc1OC	-12.2%
Cc1cc(NC(=O)CSc2nc(=O)cc(N)n2-c2ccc(F)cc2)no1	0.45%
COc1cc(S(=O)(=O)N2CCN(C(=O)C3CC3)CC2)ccc1NC(C)=O	5.54%
O=C1CC(c2c(F)cccc2Cl)C(n2cncn2)C(O)=C1C1NCCc2ccccc21 (configuration not stated)	2.91%
COC(=O)C1CCN(C(=O)COC(=O)c2cc(S(=O)(=O)N3CCOCC3)ccc2C)CC1	-5.03%
CCS(=O)(=O)n1nc(-c2ccccc2)nc1SCc1ccccc1	0.8%
Cc1ccc(S(=O)(=O)Nc2nc(CN3CCOCC3)nc3sc(C)c(C)c23)cc1	4.74%
O=C(OCCN1C(=O)c2ccccc2C1=O)[C@@H]1CC(O)CN1S(=O)(=O)c1ccccc1[N+](=O)[O-] (some centres not stated)	-5.05%
CSc1ncccc1C(=O)OCc1ccc(Br)cc1	-14.7%
COc1ccc(NC(=O)CC(NC(C)c2ccccc2)C(=O)O)cc1 (configuration not stated)	1.93%
O=C(Nc1ccc(F)cc1F)N1CCCN(CCOc2ccccc2)CC1	-5.95%
CC1(C)CC(=O)CC2(C1)NCC(c1ccccc1Cl)c1c2[nH]c2ccccc12 (configuration not stated)	-23.6%
O=C(C1CCN(C2CCN(Cc3cccc4c3OCO4)CC2)CC1)N1CCOCC1	-0.07%
CCOc1ccc(C(=O)Nc2cc(Cl)ccc2-n2cncn2)cc1OC	3.32%
OC(c1ccc(Cl)cc1)C(CN1CCOCC1)c1ccccc1 (configuration not stated)	-9.47%
Cc1cccc2c1-c1sc(C(=O)NCCCN3CCc4ccccc4C3)cc1CO2	-6.4%
COc1cc(NC(=O)COC(=O)c2ccc([N+](=O)[O-])s2)cc(OC)c1OC	-5.07%
Cn1c(=O)c2sccc2n(Cc2ccc(Br)cc2)c1=O	-7.63%
CCc1nn(CCCC(=O)NCc2ccc(C)cc2)c(=O)c2cc3occc3n12	-17.3%
CNc1nnc(-c2ccco2)s1	11.7% (active)
